Results published in ChEMBL document CHEMBL1153433, “Design and synthesis of 2-amino-4-methylpyridine analogues as inhibitors for inducible nitric oxide synthase and in vivo evaluation of [18F]6-(2-fluoropropyl)-4-methyl-pyridin-2-amine as a potential PET tracer for inducible nitric oxide synthase” (J Med Chem, 2009).

Assays:
Nitric oxide synthase 1 = Nitric oxide synthase 1 (Homo sapiens, UniProt P29475); assay: Inhibition of human recombinant nNOS using 1 mM […] and 2 uM L-arginine after 30 mins
How it was run: (§1)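 Recombinant human NOS, scintillation proximity kit. Buffer: 50 mM Tris pH 7.4, 1.0 mM NADPH, 3.8 μM each of FMN, FAD and tetrahydrobiopterin, 2.0 mM DTT, 2.0 μM L-arginine. eNOS and nNOS buffer also had 20 μg/mL calmodulin and 1 mM CaCl2. Started with [3H]arginine, 30 min at room temperature, stopped with yttrium-silicate arginine-binding beads, counted after 2 h settling. IC50 mean ± SD, N ≥ 3.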

Nitric oxide synthase 3 = target: T1, Nitric oxide synthase 3 (Homo sapiens, UniProt P29474); assay: Inhibition of human recombinant eNOS using 1 mM […] and 2 uM L-arginine after 30 mins; how it was run: as §1
T1 sequence (P29474 whole entry): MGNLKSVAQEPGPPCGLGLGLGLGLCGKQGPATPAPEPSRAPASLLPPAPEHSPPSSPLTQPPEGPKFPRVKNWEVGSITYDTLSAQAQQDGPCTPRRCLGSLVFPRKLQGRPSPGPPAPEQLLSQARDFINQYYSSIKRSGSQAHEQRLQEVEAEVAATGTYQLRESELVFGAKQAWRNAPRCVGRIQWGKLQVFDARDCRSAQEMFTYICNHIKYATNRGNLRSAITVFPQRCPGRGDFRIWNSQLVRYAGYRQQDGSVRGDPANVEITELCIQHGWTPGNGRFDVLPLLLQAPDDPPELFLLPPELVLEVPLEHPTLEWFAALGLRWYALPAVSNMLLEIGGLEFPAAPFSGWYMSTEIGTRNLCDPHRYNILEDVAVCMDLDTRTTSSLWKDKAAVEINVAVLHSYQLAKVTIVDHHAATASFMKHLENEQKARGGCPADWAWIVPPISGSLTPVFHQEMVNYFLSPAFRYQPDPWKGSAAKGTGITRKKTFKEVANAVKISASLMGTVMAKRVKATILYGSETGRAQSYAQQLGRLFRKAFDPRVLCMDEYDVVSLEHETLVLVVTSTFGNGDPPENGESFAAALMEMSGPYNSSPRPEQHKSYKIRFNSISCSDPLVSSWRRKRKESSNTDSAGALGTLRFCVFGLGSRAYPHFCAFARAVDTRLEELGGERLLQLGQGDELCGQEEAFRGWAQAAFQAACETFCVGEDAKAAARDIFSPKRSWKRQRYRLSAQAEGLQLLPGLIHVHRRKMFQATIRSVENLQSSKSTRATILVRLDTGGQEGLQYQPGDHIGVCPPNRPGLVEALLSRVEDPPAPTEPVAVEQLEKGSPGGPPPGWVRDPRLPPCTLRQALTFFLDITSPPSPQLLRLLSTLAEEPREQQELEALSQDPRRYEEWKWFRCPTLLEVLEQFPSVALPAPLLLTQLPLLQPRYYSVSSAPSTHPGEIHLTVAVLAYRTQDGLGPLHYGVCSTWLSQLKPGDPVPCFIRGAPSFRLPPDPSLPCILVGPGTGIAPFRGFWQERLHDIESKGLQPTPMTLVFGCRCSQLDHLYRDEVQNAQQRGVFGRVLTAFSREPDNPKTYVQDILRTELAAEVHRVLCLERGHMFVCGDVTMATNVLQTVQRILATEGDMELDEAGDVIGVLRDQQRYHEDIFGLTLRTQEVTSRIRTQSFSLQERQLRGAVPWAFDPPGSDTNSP

[1] = target: Nitric oxide synthase, inducible (Homo sapiens, UniProt P35228); assay: Inhibition of human recombinant iNOS using 1 mM […] and 2 uM L-arginine after 30 mins; how it was run: as §1
Sequence of Nitric oxide synthase, inducible (P35228 whole entry): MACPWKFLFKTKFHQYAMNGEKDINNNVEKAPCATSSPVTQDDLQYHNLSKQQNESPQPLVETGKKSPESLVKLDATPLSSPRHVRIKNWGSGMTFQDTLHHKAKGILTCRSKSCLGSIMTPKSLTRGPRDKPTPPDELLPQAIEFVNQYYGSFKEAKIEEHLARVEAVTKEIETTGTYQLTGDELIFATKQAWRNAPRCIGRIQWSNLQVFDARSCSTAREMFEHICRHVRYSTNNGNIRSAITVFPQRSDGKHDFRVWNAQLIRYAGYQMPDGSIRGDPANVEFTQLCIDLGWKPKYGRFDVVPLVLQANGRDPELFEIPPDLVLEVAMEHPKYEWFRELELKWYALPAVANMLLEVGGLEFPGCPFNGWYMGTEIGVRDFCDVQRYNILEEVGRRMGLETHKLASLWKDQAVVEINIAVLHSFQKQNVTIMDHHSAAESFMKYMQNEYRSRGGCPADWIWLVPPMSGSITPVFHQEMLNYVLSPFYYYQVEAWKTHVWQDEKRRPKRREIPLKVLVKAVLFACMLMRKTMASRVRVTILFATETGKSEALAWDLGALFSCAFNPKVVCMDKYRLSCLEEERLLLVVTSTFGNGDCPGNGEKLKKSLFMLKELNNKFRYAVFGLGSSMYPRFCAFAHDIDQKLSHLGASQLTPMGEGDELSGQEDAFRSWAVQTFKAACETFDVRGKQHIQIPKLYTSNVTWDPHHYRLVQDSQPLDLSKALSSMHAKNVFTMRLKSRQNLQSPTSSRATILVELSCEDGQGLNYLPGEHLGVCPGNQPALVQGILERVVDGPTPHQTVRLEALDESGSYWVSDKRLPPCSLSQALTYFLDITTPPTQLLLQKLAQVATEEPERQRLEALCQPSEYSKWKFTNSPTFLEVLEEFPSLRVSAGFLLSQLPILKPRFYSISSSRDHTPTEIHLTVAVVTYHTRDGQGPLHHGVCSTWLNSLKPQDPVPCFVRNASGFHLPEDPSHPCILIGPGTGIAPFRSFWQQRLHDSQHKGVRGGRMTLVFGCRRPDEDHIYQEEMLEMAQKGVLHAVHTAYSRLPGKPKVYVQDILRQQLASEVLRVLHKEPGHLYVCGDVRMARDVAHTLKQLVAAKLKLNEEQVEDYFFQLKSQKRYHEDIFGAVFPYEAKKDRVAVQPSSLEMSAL

Sequence of Nitric oxide synthase 1 (P29475 whole entry): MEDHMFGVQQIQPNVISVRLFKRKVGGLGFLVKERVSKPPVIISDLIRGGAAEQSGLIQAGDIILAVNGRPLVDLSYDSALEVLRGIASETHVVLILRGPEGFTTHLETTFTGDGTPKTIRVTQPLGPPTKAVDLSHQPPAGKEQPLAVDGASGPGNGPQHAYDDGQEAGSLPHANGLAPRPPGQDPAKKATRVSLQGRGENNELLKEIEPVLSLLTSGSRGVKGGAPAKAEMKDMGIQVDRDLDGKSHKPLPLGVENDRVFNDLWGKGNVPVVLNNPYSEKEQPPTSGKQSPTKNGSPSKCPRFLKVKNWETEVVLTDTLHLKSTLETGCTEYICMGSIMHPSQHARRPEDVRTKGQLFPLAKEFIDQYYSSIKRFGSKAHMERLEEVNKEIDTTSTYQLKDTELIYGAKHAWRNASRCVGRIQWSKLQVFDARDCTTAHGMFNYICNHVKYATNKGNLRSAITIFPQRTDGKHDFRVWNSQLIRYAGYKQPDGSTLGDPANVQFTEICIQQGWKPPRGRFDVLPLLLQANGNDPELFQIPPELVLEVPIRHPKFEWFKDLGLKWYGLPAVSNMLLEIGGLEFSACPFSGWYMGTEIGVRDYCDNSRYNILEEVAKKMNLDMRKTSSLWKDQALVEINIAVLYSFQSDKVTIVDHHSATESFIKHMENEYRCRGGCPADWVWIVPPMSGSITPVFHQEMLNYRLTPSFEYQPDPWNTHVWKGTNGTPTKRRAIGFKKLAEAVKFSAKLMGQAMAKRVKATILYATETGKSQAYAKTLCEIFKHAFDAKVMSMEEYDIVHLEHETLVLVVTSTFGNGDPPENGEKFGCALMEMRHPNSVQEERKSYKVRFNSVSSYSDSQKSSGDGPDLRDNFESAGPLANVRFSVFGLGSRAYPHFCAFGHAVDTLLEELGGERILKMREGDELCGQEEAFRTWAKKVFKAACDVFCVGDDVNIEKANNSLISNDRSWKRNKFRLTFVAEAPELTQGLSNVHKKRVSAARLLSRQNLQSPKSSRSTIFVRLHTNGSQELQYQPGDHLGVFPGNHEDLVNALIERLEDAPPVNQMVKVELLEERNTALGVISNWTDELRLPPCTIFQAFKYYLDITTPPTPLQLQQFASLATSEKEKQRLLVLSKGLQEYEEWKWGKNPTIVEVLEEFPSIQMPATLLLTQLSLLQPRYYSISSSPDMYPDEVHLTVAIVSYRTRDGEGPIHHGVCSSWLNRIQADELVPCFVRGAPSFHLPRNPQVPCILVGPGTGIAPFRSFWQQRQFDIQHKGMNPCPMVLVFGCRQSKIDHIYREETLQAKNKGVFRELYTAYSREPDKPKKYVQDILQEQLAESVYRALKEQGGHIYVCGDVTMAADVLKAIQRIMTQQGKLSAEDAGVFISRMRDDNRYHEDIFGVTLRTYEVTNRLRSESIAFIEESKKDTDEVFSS

| IC50 [1] | SMILES | IC50 (Nitric oxide synthase 1) | IC50 (Nitric oxide synthase 3) |
| --- | --- | --- | --- |
| 220 nM | Cc1cc(N)nc(CC(C)F)c1 (stereo not drawn) | – | 1500 nM |
| > 5000 nM | Cc1cc(N)nc(CC(C)OCCF)c1 (stereo not drawn) | – | – |
| > 5000 nM | COCCC(C)Cc1cc(C)cc(N)n1 (stereo not drawn) | – | – |
| > 5000 nM | CSCCC(C)Cc1cc(C)cc(N)n1 (stereo not drawn) | – | – |
| > 5000 nM | COC(C)Cc1cc(C)cc(N)n1 (stereo not drawn) | – | – |
| 1780 nM | Cc1cc(N)nc(CC(C)O)c1 (stereo not drawn) | – | – |
| 282 nM | C/C=C/c1cc(C)cc(N)n1 | – | – |

| SMILES | IC50 [1] | IC50 (Nitric oxide synthase 1) | IC50 (Nitric oxide synthase 3) |
| --- | --- | --- | --- |
| Cc1cc(N)nc(CCCF)c1 | 57.6 nM | 514 nM | 1430 nM |
| Cc1cc(N)nc(CC(C)CCF)c1 (stereo not drawn) | 731 nM | – | – |
| Cc1cc(N)nc(CCCCF)c1 | 170 nM | – | – |
